Hits are enriched below; roughly 3.1% of the tested compounds scored in any of these assays.
CSC inhib = cancer stem cell viability inhibitors, primary screen, luminescence. cancer stem cell-like cells viability. AID 2717, 2010. inhibition, % at 7.5 µM. 300,000 compounds, 1.1% hits; in the data active means inhibition above about 75%; inconclusive means no clear call, values can overlap the other calls; tested in HMLE shEcad cells
Beta apoptosis = inhibitors of cytokine-induced beta cell apoptosis, primary screen, luminescence; INS-1E cytokine-induced death, ATP luminescence, 48 h; percent of positive-control rescue, neutral wells zero; protection from apoptosis, % (no concentration beside the values); 300,000 compounds, 0.8% hits;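 active means Every replicate reaches about 75%, or at least half do and their mean reaches it too, limit read from the data; inconclusive means At least half of replicates reach the limit but their mean does not; inactive means Under half of replicates reach the limit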;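 further: higher means more ATP so stronger rescue from cytokine killing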
Calb FLC = C. albicans growth inhibition with fluconazole, primary screen, CaCi-2 strain, Alamar Blue fluorescence; C. albicans CaCi-2 (fluconazole-resistant clinical isolate) + fluconazole, 48 h; growth inhibition, % (no concentration beside the values); 300,000 compounds, 0.57% hits; AID 1979, 2009;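 active means growth inhibition above about 58% in most replicates, limit read from the data, passing the limit was not always enough; inconclusive means exactly half the replicates above a set limit; inactive means most replicates below a set limit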;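 further: all wells also contain fluconazole at 8 µg/ml as a sub-toxic cotreatment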
T cruzi inh = inhibitors of intracellular T. cruzi growth, primary screen, luminescence, NIH3T3 host cells; 300,000 compounds, 1.4% hits; inhibition, % (concentration not given with the values); T. cruzi beta-gal in NIH3T3, 90 h;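 active means mean inhibition across valid replicates above about 55%, limit read from the data; inconclusive means mean below that limit but half or more replicates reach it; inactive means mean below it, under half of replicates reach it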;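 further: signal also drops with host cell toxicity which is not excluded here; higher percent means less beta-gal luminescence so fewer parasites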
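Material: NIH/3T3 host cells with β-galactosidase reporter T. cruzi; Input: 5,000 host fibroblasts per well; Medium: DMEM, 2% fetal bovine serum; Compound: 50 nL DMSO compound solution per well; Schedule: 3 h host attachment, then at least 90 h co-culture; Detection: luminescent β-galactosidase signal after 60 min lysis.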
HIF act = HIF pathway transcriptional activators, primary screen, cell-based, U2OS HRE-luciferase, luminescence; U2OS HRE-luciferase reporter; normalized: DMSO 0%, desferrioxamine 100%; activation, % at 7.5 µM (by protocol); 300,000 compounds, 0.32% hits;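 active means mean activation of at least 10% of the iron chelator positive control signal, with at least half of replicates also reaching 10%; inconclusive means mean and replicate majority disagree about reaching 10%; inactive means mean and most replicates under 10%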
PolyA inh = polyadenylation inhibitors in yeast reporter cells, primary screen, luminescence, S. cerevisiae. 300,000 compounds, 0.02% hits. S. cerevisiae SKY197-pL101 polyadenylation reporter, beta-gal luminescence; efflux-impaired pdr1/pdr3 knockout yeast; score 100 = 6 SD above DMSO. activity score, % at 12 µM. AID 1875, 2009;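 active means lowest replicate activity score at least 50, where 100 means six control SD above control mean; inconclusive means lowest score under 50 but half or more replicates reach 50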;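 further: yeast exposed to compound for 9 h at 30 °C; higher score means more reporter readthrough which indicates perturbed polyadenylation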
Each line names hits and unclear results; the compound was inactive in the other large screens.

COc1ccc(C(=O)Nc2cc(C)nn2-c2ccc(C)cc2)cc1	none
CC/C(C)=N/Nc1cccc([N+](=O)[O-])c1	Calb FLC 91.8
COc1cc(C(=O)NCCc2nc3ccccc3n2C)cc(OC)c1OC	HIF act 95.3 (no result: CSC inhib, Beta apoptosis)
O=[N+]([O-])c1cccc(-c2nc(-c3ccccc3)c(-c3cccs3)[nH]2)c1	none (no result: CSC inhib)
CCOC(=O)c1cc(S(=O)(=O)N2CCN(C3CCCCC3)CC2)cn1C	none
Cc1nc2ccccc2n1Cc1ccc(Br)cc1	Beta apoptosis 96.1
Cc1nc2ccccc2n1Cc1ccccc1	none
Cc1ccc(NC(=S)Nn2cnnc2)c(C)c1	Calb FLC 82
O=C(N/N=C/c1ccccc1Cl)c1ccncc1	none
Cc1cc(C)cc(NC(=O)Nc2ccc(NC(=O)c3ccccc3O)cc2)c1	CSC inhib 92
O=C(O)c1cc(N2C(=O)C3CC=CCC3C2=O)ccc1NCc1cccnc1 (stereo unspecified)	none
CC(=O)c1ccc(N2CCN(c3ccc(S(=O)(=O)NCCCN(C)C)cc3[N+](=O)[O-])CC2)cc1	CSC inhib 81.5
O=C(Cc1ccccc1)N/N=C/c1ccc([N+](=O)[O-])s1	Beta apoptosis 88
NC(=O)COC(=O)c1ccc2noc(-c3ccccc3)c2c1	none
CC(C)(C)C(=O)Nc1ccc(C(=O)NCc2cccnc2)cc1	none
COc1ccc(OC)c(NC(=O)C(=O)/C=C(\O)c2cc(OC)ccc2OC)c1	Calb FLC 104.2
FC(F)(F)c1ccc(C2[C@H]3CN(Cc4cccnc4)[C@H](c4ccccc4)C34CC2(c2cccnc2)C4)cc1 (stereo partly specified)	CSC inhib 101.7
Cc1noc(C)c1NC(=O)Nc1cccc2c1O[C@H](CN(C)S(=O)(=O)c1cn(C)cn1)[C@@H](C)CN([C@H](C)CO)C2=O	none (no result: Calb FLC, T cruzi inh, HIF act, PolyA inh)
CCc1ccc(C(=O)NNc2cc(Cl)ccc2Cl)cc1	Beta apoptosis 92 (no result: T cruzi inh)
COc1ccc(/C=C/C(=O)NC(=S)NNC(=O)c2c(-c3ccccc3)noc2C)cc1	none
O=C(COC(=O)Cc1ccsc1)Nc1ccccc1Cl	none (no result: Calb FLC, T cruzi inh, HIF act, PolyA inh)
CC1CCc2sc(C(=O)N/N=C/c3ccc(O)cc3)cc2C1 (stereo unspecified)	Calb FLC inconclusive
O=C(CSC(=S)N1CCOCC1)Nc1nc(=O)c2ccccc2s1	Calb FLC 52, T cruzi inh inconclusive
Cc1ccc(C(=O)OC(C)C(=O)c2cc(C)c(C)cc2C)o1 (stereo unspecified)	none
CC(COc1cccc2ccccc12)CN1CCN(C)CC1 (stereo unspecified)	T cruzi inh 66
Cc1ccc(C(=O)C(c2ccccc2)N2Cc3ccccc3C2=N)cc1 (stereo unspecified)	CSC inhib 111
CCc1ccc(C(=O)NNc2ccc(S(N)(=O)=O)cc2)cc1	none
CCOCCCNc1c2c(nc3cc(-c4ccc(F)cc4)nn13)CCC2	none
Cc1[nH]c2c(Cl)cccc2c(=O)c1CN1CCCCCC1	T cruzi inh 57 (no result: Calb FLC)
C/C(=N\Nc1nc(-c2ccccc2O)nc2ccccc12)c1ccccc1	none
CC(=NCCc1c(C)[nH]c2ccc(OCc3ccccc3)cc12)C1=C(O)CC(c2ccccc2)CC1=O (stereo unspecified)	T cruzi inh 58
CN(CCNC(=O)CCNC(=O)Cn1ccc2ccccc2c1=O)Cc1ccccc1	none
CN1CCc2c(sc3c2c(=O)n(-c2ccccc2)c2nnc(SCc4ccccc4)n32)C1	T cruzi inh 71 (no result: CSC inhib)
CCc1cccc2c(C(=O)CN3C(=O)NC4(CCc5ccccc54)C3=O)c[nH]c12 (stereo unspecified)	none (no result: Beta apoptosis)
CCN(CC)CCCNC(=O)c1cc2c(-c3ccc(Cl)cc3)nn(C)c2s1	CSC inhib 98 (no result: HIF act)
COc1ccccc1/C=C/C(=O)c1cc(Br)ccc1OC(=O)c1ccco1	none
O=C(NNc1ncnc2ccccc12)c1cccc(Cl)c1	none
COc1ccc(N=Nc2cc(C)ccc2O)cc1	none
COc1cc2c(cc1NC(=O)Nc1ccc(C)cc1)oc1ccccc12	CSC inhib 88.1
